Four compounds from ChEMBL document CHEMBL2062473, “Laurene-type sesquiterpenes from the Red Sea red alga Laurencia obtusa as potential antitumor-antimicrobial agents” (2012) can be followed below.

Values after ≈ are worked out from the molar mass of the structure shown. Active and inactive are the calls of the source. The rule behind the calls is not given here.

In test [1] the test system is Staphylococcus aureus. Nature of the test: Antibacterial activity against Staphylococcus aureus ATCC 29213 by two fold serial dilution technique. The class given is functional. The method in brief: (§1)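 Compounds first screened by disk diffusion. Those giving inhibition zones above 15 mm were then tested for bacteriostatic MIC by two-fold serial dilution.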
In test [2] the test system is Pseudomonas aeruginosa. Nature of the test: Antibacterial activity against Pseudomonas aeruginosa ATCC […] by two fold serial dilution technique. Format: functional, organism-based. A digest of the protocol:
as §1

In test [3] the test system is Candida albicans. Nature of the test: Antifungal activity against Candida albicans after 48 hrs by microtiter broth dilution method. The class given is functional. A digest of the protocol:
(§2)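 Fungi were grown 24 h at 37 C under 5% CO2 in YPD (1% yeast, 2% peptone, 2% dextrose), then diluted 1:100 in saline and 1:100 in YPD to about 1000 CFU per inoculum. Inocula were added to two-fold serial dilutions in 96-well broth, with drug-free growth and sterility controls. Plates were incubated 48 h at 37 C under 5% CO2. MIC was the lowest concentration without visible turbidity.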

For test [4], the system named is Bacillus subtilis. Nature of the test: Antibacterial activity against Bacillus subtilis ATCC 6633 by two fold serial dilution technique. Format: functional. A digest of the protocol:
as §1

The subject of test [5] is Aspergillus fumigatus. In words: Antifungal activity against wild type Aspergillus fumigatus Af293 after 48 hrs by microtiter broth dilution method. Format: functional. As to conditions: Af293, 48 h. The method in brief: as §2
In general terms: Broth dilution looks for growth in wells or tubes with falling amounts of substance.

Test [6] can be described thus: Cytotoxicity against mouse EAC at 25 to 100 uM after 2 hrs by trypan blue staining based hemocytometer analysis. The class given is functional, Ehrlich. The method in brief: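 Ehrlich ascites cells were aspirated aseptically from a donor animal's peritoneal fluid and kept in RPMI 1640 with 10% FBS. Cells were exposed to compounds at three levels (100, 50, 25) prepared in DMSO/RPMI-1640 for 2 h at 37 C in humidified 5% CO2. Viability was scored by trypan blue exclusion on a hemocytometer; untreated control viability exceeded 95%.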

The term MIC denotes the lowest concentration that inhibits growth of the organism. For the compound `CC1=C(C)[C@@](C)(c2ccc(CO)cc2)CC1`, the minimal inhibitory concentration (MIC) in test [1] was 52 µg/mL (≈ 240 µM); in test [3], 2000 µg/mL (≈ 9250 µM); in test [4], 46 µg/mL (≈ 213 µM); in test [5], 2000 µg/mL (≈ 9250 µM). Also, in test [2], the MIC entry is “inactive”.

With `CC1=C(C)[C@@](C)(C2=CCC(CO)=CC2)CC1`, the MIC is 31 µg/mL (≈ 142 µM) in test [1], 120 µg/mL (≈ 550 µM) in test [3], 39 µg/mL (≈ 179 µM) in test [4] and 200 µg/mL (≈ 916 µM) in test [5]. Moreover, the MIC entry in test [2] was “inactive”. Moreover, the Activity in test [6] was 79.9%.

Turning to `CC1=C(C)[C@@](C)(c2ccc(C=O)cc2)CC1` [ISOLAURELDEHYDE], the MIC came to 27 µg/mL (≈ 126 µM) in test [1], 70 µg/mL (≈ 327 µM) in test [3], 35 µg/mL (≈ 163 µM) in test [4] and 100 µg/mL (≈ 467 µM) in test [5]. Further, in test [2], the MIC entry is “inactive”. Further, in test [6], the Activity was determined as 83.1%.

With `CC(=O)N1CCN(c2ccc(OCC3COC(Cn4ccnc4)(c4ccc(Cl)cc4Cl)O3)cc2)CC1` (centres undefined) [KETOCONAZOLE], the minimal inhibitory concentration (MIC) in test [3] and in test [5] was 40 µg/mL (≈ 75.3 µM) throughout.
